Laboratory results as given in ChEMBL document CHEMBL3352014, “Effect of acyclic monoterpene alcohols and their derivatives on TRP channels” (Bioorg Med Chem Lett, 2014).

What was measured:
[1] = target: T1, Transient receptor potential cation channel subfamily A member 1 (Rattus norvegicus, UniProt Q6RI86); test: Antagonist activity against rat TRPA1 expressed in HEK293 cells assessed as inhibition of AITC-induced increase in intracellular Ca2+ concentration by Fluo-4-AM dye based spectrofluorimetry; format: cell-based
[2] = target: T2, Transient receptor potential cation channel subfamily M member 8 (Homo sapiens, UniProt Q7Z2W7); test: Agonist activity at TRPM8 (unknown origin) relative to untreated control
[3] = target: Transient receptor potential cation channel subfamily M member 8 (Rattus norvegicus, UniProt Q8R455); test: Antagonist activity against rat TRPM8 expressed in HEK293 cells assessed as inhibition of icilin-induced increase in intracellular Ca2+ concentration by Fluo-4-AM dye based spectrofluorimetry; format: cell-based
[4] = target: Transient receptor potential cation channel subfamily M member 8 (Rattus norvegicus) (UniProt Q8R455); test: Agonist activity at rat TRPM8 expressed in HEK293 cells assessed as increase in intracellular Ca2+ concentration by Fluo-4-AM dye based spectrofluorimetry relative to ionomycin; format: cell-based
Outline: (§1)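 Same stably transfected HEK293 Fluo-4 calcium assay: human TRPV1, rat TRPM8. Tyrode's buffer pH 7.4, 25 °C, ex 488/em 516 nm. Efficacy is the compound-evoked [Ca2+]i rise normalized to the maximal Ca2+ influx from 4 µM ionomycin. Means of at least 3 determinations.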

[5] = target: T2, Transient receptor potential cation channel subfamily M member 8; test: Agonist activity at TRPM8 (unknown origin)
[6] = target: T3, Transient receptor potential cation channel subfamily V member 1 (Homo sapiens, UniProt Q8NER1); test: Agonist activity at human TRPV1 expressed in HEK293 cells assessed as increase in intracellular Ca2+ concentration by Fluo-4-AM dye based spectrofluorimetry relative to ionomycin; format: cell-based; outline: as §1
[7] = target: T3, Transient receptor potential cation channel subfamily V member 1; test: Antagonist activity against human TRPV1 expressed in HEK293 cells assessed as inhibition of capsaicin-induced increase in intracellular Ca2+ concentration by Fluo-4-AM dye based spectrofluorimetry; format: cell-based
[8] = target: T1, Transient receptor potential cation channel subfamily A member 1; test: Agonist activity at rat TRPA1 expressed in HEK293 cells assessed as increase in intracellular Ca2+ concentration by Fluo-4-AM dye based spectrofluorimetry; format: cell-based
[9] = target: T3, Transient receptor potential cation channel subfamily V member 1; test: Agonist activity at human TRPV1 expressed in HEK293 cells assessed as increase in intracellular Ca2+ concentration by Fluo-4-AM dye based spectrofluorimetry; format: cell-based
Outline: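 HEK293 stably expressing human TRPV1 or rat TRPM8, grown in EMEM with non-essential amino acids, 10% FBS, 2 mM glutamine, 37 °C, 5% CO2. Fluo-4-AM loaded 1 h at room temperature; cells in Tyrode's buffer pH 7.4, about 100,000 per stirred cuvette. Fluorescence (ex 488/em 516 nm) read at 25 °C before and after various compound concentrations. EC50 from sigmoidal variable-slope fit; at least 3 determinations.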

[10] = target: Transient receptor potential cation channel subfamily A member 1 (Homo sapiens) (UniProt O75762); test: Antagonist activity against TRPA1 (unknown origin) assessed as reduction in H2O2-induced receptor activation at 400 uM
Chain of Transient receptor potential cation channel subfamily A member 1 (Homo sapiens) (O75762 whole entry): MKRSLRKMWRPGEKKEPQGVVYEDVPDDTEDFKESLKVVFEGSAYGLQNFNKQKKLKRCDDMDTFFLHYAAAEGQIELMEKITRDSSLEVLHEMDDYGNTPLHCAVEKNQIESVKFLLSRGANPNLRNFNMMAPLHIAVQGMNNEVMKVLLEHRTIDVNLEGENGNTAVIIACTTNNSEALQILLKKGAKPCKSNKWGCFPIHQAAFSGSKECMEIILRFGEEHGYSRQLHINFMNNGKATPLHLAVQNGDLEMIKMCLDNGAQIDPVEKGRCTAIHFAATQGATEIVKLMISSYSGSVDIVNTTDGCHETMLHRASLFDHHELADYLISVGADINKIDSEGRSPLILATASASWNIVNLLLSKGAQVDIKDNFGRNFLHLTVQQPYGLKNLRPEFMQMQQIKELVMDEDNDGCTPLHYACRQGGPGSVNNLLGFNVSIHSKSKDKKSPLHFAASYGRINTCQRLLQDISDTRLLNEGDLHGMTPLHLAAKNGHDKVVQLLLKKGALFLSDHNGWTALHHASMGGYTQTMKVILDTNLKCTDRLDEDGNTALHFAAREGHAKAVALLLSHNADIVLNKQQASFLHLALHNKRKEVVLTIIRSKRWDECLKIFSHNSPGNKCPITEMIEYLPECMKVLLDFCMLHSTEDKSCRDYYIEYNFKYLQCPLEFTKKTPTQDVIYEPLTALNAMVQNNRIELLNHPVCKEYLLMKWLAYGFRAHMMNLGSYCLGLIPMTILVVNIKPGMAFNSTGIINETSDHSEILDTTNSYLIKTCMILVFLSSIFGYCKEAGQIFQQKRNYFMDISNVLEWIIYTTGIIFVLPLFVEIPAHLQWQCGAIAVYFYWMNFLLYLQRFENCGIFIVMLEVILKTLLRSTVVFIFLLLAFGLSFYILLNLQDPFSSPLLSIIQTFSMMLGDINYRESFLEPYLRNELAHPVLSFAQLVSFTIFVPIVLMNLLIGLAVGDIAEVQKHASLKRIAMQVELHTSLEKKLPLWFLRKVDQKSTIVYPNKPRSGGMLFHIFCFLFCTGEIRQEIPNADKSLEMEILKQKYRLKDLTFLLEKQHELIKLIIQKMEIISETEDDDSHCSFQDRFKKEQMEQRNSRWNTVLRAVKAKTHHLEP

T3 sequence (Q8NER1 whole entry): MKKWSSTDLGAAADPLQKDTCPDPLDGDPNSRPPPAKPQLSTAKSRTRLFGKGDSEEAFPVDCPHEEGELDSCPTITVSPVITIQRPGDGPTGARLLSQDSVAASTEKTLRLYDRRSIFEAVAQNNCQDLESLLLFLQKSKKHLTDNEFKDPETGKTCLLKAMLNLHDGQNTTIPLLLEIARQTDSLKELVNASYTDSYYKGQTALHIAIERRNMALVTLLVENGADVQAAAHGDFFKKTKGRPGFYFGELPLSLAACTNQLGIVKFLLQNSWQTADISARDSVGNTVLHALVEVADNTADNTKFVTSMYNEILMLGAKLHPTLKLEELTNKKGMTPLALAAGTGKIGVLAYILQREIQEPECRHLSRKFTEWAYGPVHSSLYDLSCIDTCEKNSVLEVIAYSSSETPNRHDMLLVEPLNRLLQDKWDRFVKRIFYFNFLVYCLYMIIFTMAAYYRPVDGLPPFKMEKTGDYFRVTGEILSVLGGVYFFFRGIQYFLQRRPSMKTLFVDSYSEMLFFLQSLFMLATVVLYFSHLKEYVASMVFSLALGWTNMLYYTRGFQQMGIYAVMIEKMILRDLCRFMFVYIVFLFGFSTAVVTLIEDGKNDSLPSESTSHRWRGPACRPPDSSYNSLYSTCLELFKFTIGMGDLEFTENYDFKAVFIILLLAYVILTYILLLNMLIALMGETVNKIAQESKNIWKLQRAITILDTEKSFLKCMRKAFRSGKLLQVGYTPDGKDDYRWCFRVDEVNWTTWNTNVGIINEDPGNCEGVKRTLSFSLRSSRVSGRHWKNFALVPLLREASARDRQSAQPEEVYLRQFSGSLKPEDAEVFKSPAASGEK
Chain of Transient receptor potential cation channel subfamily M member 8 (Rattus norvegicus) (Q8R455 whole entry, looked up): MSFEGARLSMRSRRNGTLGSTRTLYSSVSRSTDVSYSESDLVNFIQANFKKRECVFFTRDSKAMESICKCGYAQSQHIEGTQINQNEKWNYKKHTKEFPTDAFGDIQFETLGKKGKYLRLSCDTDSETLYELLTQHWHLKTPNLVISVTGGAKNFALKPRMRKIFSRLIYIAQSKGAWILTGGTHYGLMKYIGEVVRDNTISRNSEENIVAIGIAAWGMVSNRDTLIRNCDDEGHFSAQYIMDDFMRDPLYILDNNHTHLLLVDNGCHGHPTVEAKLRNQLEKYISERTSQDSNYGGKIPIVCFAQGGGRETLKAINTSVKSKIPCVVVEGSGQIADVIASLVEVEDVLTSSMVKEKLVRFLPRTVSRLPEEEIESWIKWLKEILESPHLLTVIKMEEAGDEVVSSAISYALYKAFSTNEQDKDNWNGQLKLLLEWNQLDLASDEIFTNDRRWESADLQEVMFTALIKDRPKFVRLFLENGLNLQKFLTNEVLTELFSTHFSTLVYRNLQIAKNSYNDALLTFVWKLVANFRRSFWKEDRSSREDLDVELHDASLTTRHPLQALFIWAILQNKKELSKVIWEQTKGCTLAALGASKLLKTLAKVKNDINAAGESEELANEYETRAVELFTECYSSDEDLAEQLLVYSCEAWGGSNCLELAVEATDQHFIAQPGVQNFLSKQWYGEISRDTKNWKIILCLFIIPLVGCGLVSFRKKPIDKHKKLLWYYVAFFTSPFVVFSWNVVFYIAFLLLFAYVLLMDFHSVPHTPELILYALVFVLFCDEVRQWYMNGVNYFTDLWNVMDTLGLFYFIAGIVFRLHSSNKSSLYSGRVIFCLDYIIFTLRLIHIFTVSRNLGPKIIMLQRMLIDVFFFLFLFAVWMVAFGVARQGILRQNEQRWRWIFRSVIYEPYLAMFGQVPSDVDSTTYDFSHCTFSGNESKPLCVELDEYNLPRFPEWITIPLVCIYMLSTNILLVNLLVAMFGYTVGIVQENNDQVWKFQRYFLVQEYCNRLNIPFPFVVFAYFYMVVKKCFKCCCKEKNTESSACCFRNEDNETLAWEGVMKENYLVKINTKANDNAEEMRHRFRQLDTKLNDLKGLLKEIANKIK
Chain of Transient receptor potential cation channel subfamily M member 8 (Rattus norvegicus, UniProt Q8R455) (Q8R455 whole entry): as the sequence (Q8R455 whole entry, looked up) above
T1 sequence (Q6RI86 whole entry): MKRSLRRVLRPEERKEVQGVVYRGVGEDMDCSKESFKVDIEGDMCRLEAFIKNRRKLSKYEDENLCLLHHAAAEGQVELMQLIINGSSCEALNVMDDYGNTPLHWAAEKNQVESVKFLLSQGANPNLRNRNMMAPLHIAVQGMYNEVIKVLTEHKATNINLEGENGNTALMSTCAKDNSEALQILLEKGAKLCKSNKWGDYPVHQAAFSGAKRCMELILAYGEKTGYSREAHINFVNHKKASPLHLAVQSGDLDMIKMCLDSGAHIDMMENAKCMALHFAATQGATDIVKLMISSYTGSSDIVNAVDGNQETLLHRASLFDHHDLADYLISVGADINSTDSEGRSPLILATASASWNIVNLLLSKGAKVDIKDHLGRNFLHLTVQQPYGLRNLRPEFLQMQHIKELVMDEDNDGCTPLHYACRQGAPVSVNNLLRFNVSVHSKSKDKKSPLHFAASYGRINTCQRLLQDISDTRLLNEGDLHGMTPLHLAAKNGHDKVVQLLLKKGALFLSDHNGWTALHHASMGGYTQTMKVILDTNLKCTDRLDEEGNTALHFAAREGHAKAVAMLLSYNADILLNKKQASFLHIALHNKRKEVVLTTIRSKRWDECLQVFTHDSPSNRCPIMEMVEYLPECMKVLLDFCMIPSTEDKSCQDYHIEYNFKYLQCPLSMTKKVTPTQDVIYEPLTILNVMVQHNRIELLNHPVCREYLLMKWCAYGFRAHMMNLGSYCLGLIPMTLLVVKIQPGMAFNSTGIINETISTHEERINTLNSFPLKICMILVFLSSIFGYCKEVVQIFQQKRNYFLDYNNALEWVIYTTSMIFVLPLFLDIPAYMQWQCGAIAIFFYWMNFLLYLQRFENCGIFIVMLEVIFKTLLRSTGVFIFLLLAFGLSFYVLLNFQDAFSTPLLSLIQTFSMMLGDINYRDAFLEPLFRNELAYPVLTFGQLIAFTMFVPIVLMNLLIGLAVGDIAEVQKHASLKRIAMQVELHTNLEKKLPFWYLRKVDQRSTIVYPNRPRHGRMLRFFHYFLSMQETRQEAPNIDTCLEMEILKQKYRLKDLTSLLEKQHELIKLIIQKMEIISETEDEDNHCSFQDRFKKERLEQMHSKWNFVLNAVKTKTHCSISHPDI

Row | SMILES | IC50 [1] [µM] | Efficacy [2] [%] | IC50 [3] [µM] | Efficacy [4] [%] | EC50 [5] [µM] | Efficacy [6] [%] | IC50 [7] [µM] | EC50 [8] [µM] | EC50 [9] [µM] | inhibition [10] [%]
1 | CC(C)=CCC/C(C)=C/CO [GERANIOL] | > 100 | 28 | > 100 | < 10 | 5900 | < 10 | > 100 | – | – | –
2 | CC(C)=CCC/C(C)=C\CNC(=O)NC1CCCCC1 | 4.4 | – | 30 | < 10 | – | 50.1 | 15.7 | 2.65 | 8.9 | –
3 | CC(C)=CCCC(C)CCOC(=O)Cc1ccc(C)cc1 (configuration not stated) | – | – | 2.4 | < 10 | – | < 10 | > 100 | – | – | –
4 | CC(C)=CCCC(C)CCOC(=O)c1ccc(C)cc1 (configuration not stated) | 0.87 | – | > 100 | < 10 | – | < 10 | > 100 | 0.28 | – | –
5 | CC(C)=CCC/C(C)=C\COC(=O)Nc1ccc(C(C)(C)C)cc1 | 0.29 | – | > 100 | < 10 | – | 24 | 74.6 | 0.041 | 7.8 | –
6 | COc1ccc(CC(=O)OC/C=C(/C)CCC=C(C)C)cc1 | 0.26 | – | 9.7 | < 10 | – | < 10 | > 100 | 0.14 | – | –
7 | CC(C)=CCC/C(C)=C\COC(=O)c1ccc(C#N)cc1 | 0.34 | – | > 100 | < 10 | – | < 10 | > 100 | 0.26 | – | –
8 | CC(C)=CCC/C(C)=C/COC(=O)c1ccc(C#N)cc1 | 0.73 | – | > 100 | < 10 | – | < 10 | > 100 | 0.48 | – | –
9 | CC(C)=CCC/C(C)=C/COC(=O)c1ccc(C)cc1 | 1 | – | > 100 | < 10 | – | 17.6 | > 100 | 0.33 | 6 | –
10 | CC(C)=CCC/C(C)=C\COC(=O)c1ccc(C)cc1 | 0.11 | – | 1.2 | < 10 | – | < 10 | > 100 | 0.093 | – | –
11 | CC(C)=CCC/C(C)=C\CO [NEROL] | > 100 | – | > 100 | < 10 | – | < 10 | > 100 | 11.7 | – | –
12 | CC(C)=CCC/C(C)=C\COC(=O)Cc1cccc(I)c1 | 0.94 | – | > 100 | < 10 | – | < 10 | > 100 | 0.1 | – | –
13 | CC(C)=CCC/C(C)=C\CNC(=O)CCc1ccccc1 | 13.9 | – | 2.2 | < 10 | – | < 10 | > 100 | 6.6 | – | –
14 | CC(C)=CCC/C(C)=C/CNC(=O)Cc1ccc(Cl)cc1 | 1.4 | – | 3.8 | < 10 | – | 57.5 | 0.89 | 1.2 | 1.1 | –
15 | CC(C)=CCC/C(C)=C/CNC(=O)Nc1cccc(Cl)c1 | 0.48 | – | > 100 | < 10 | – | 21.2 | 0.71 | 0.61 | 2.5 | –
16 | CC(C)=CCC/C(C)=C\COC(=O)Cc1ccc(C)cc1 | – | – | 0.28 | < 10 | – | < 10 | > 100 | – | – | –
17 | COc1ccc(CC(=O)OC/C=C(\C)CCC=C(C)C)cc1 | 0.38 | – | > 100 | < 10 | – | 13.2 | > 100 | 0.51 | 8 | –
18 | CC(C)=CCCC(C)CCOC(=O)CCc1ccccc1 (configuration not stated) | 0.34 | – | > 100 | < 10 | – | < 10 | > 100 | 0.16 | – | –
19 | CC(C)=CCC/C(C)=C/COC(=O)c1cc(C(F)(F)F)cc(C(F)(F)F)c1 | > 100 | – | > 100 | < 10 | – | < 10 | > 100 | 11.9 | – | –
20 | CC(=O)OCCC(C)CCC=C(C)C (configuration not stated) [CITRONELLYL ACETATE] | > 100 | – | > 100 | < 10 | – | < 10 | > 100 | 12.2 | – | 70
21 | CC(C)=CCC/C(C)=C/COC(=O)Cc1ccc(Cl)cc1 | 0.13 | – | > 100 | < 10 | – | < 10 | > 100 | 0.12 | – | –
22 | CC(C)=CCC/C(C)=C/COC(=O)Cc1ccc(C)cc1 | – | – | 5.8 | < 10 | – | < 10 | > 100 | – | – | –
23 | CC(C)=CCC/C(C)=C\COC(=O)Cc1ccc2ccccc2c1 | 0.18 | – | > 100 | < 10 | – | < 10 | > 100 | 0.081 | – | –
24 | CC(C)=CCC/C(C)=C/CNC(=O)Oc1ccc(C(C)(C)C)cc1 | 0.038 | – | 86.5 | < 10 | – | 22.4 | 92.3 | 0.045 | 10.7 | –
25 | CC(C)=CCC/C(C)=C/CNC(=O)Nc1ccc(C(C)(C)C)cc1 | 0.57 | – | > 100 | < 10 | – | 21.9 | 76.8 | 0.092 | 8.7 | –
26 | CC(C)=CCC/C(C)=C/CNC(=O)CCc1ccccc1 | 7.4 | – | 5.5 | < 10 | – | 10.5 | > 100 | 7.5 | 16.2 | –

Further lines, results first:

Row | IC50 [1] [µM] | Efficacy [2] [%] | IC50 [3] [µM] | Efficacy [4] [%] | EC50 [5] [µM] | Efficacy [6] [%] | IC50 [7] [µM] | EC50 [8] [µM] | EC50 [9] [µM] | inhibition [10] [%] | SMILES
27 | 21.2 | – | > 100 | < 10 | – | < 10 | > 100 | 25.8 | – | – | CC(=O)OC/C=C(\C)CCC=C(C)C [GERANYL ACETATE]
28 | > 100 | – | > 100 | < 10 | – | < 10 | > 100 | > 100 | – | – | CC(C)=CCCC(C)CCO (racemic) [CITRONELLOL]
29 | – | – | 0.83 | < 10 | – | < 10 | > 100 | – | – | – | CC(C)=CCCC(C)CCOC(=O)Cc1ccc(Cl)cc1 (configuration not stated)
30 | 0.029 | – | > 100 | < 10 | – | 15.8 | > 100 | 0.018 | 6.5 | – | CC(C)=CCC/C(C)=C\CNC(=O)Oc1ccc(C(C)(C)C)cc1
31 | 0.11 | – | 0.29 | < 10 | – | < 10 | > 100 | 0.11 | – | – | CC(C)=CCC/C(C)=C\COC(=O)CCc1ccccc1
32 | 1.4 | – | > 100 | < 10 | – | < 10 | > 100 | 2.4 | – | – | CC(C)=CCC/C(C)=C/COC(=O)c1cccc(C)c1
33 | 0.41 | – | 0.71 | < 10 | – | 20.1 | 0.38 | 0.43 | 1.7 | – | CC(C)=CCC/C(C)=C\CNC(=O)Nc1cccc(Cl)c1
34 | 20.7 | – | > 100 | < 10 | – | < 10 | > 100 | 13.3 | – | – | CC(=O)OC/C=C(/C)CCC=C(C)C [NERYL ACETATE]
35 | 0.013 | – | 0.75 | < 10 | – | < 10 | > 100 | 0.016 | – | – | CC(C)=CCC/C(C)=C\COC(=O)Cc1ccc(Cl)cc1
36 | 11.8 | – | > 100 | < 10 | – | 36 | 9.9 | 4.9 | 4.8 | – | CC(C)=CCC/C(C)=C/CNC(=O)NC1CCCCC1
37 | 0.17 | – | > 100 | < 10 | – | 27.7 | > 100 | 0.39 | 4 | – | CC(C)=CCC/C(C)=C/COC(=O)CCc1ccccc1
38 | 0.94 | – | 2.2 | < 10 | – | 57.9 | 0.53 | 1 | 0.43 | – | CC(C)=CCC/C(C)=C\CNC(=O)Cc1ccc(Cl)cc1
39 | 0.14 | – | 30.8 | < 10 | – | < 10 | > 100 | 0.14 | – | – | CC(C)=CCC/C(C)=C\COC(=O)c1cccc(C)c1
